Results reported in ChEMBL document CHEMBL1158358, “Synthesis, antimicrobial and cytotoxic activities of some 5-arylidene-4-thioxo-thiazolidine-2-ones” (Eur J Med Chem, 2009).
Converted amounts (≈) assume the structure as drawn.

Key:
Format in all cases: functional
Enterococcus faecalis [1] = test: Antimicrobial activity against multidrug-resistant Enterococcus faecalis H.C. 24962 isolate after 20 hrs by twofold serial dilution technique; settings: H.C. 24962, 20 h
Procedure, shortened: (§1)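 Twofold serial dilution MIC in agar plates against Gram-positive strains and multidrug-resistant clinical isolates. Inoculum applied was 10⁵ CFU/plate. Plates with culture medium plus DMSO served as negative control. MIC was read after incubation at 35 °C for 20 h.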

Enterococcus faecalis [2] = test: Antimicrobial activity against Enterococcus faecalis UFPEDA 138 after 20 hrs by twofold serial dilution technique; settings: UFPEDA 138, 20 h
Procedure, shortened: (§2)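 MIC was determined by twofold serial dilution. Bacteria were tested in plates at 10⁵ CFU/plate and read after 20 h. C. albicans was tested in tubes at 10³ CFU/tube and read after 48 h. All incubations were at 35 °C. Medium plus DMSO served as the negative control.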

Staphylococcus aureus [3] = test: Antimicrobial activity against multidrug-resistant Staphylococcus aureus H.C. 20489 isolate after 20 hrs by twofold serial dilution technique; settings: H.C. 20489, 20 h; procedure, shortened: as §1
Candida albicans [4] = test: Antimicrobial activity against Candida albicans UFPEDA 1007 after 48 hrs by twofold serial dilution technique; settings: UFPEDA 1007, 48 h; procedure, shortened: as §2
Staphylococcus aureus [5] = test: Antimicrobial activity against multidrug-resistant Staphylococcus aureus H.C. 20981 isolate after 20 hrs by twofold serial dilution technique; settings: H.C. 20981, 20 h; procedure, shortened: as §1
Staphylococcus [6] = test: Antimicrobial activity against coagulase-negative Staphylococcus H.A.M. 338 isolate after 20 hrs by twofold serial dilution technique; settings: H.A.M. 338, 20 h; procedure, shortened: as §2
Enterococcus faecalis [7] = test: Antimicrobial activity against multidrug-resistant Enterococcus faecalis H.C. 21944 isolate after 20 hrs by twofold serial dilution technique; settings: H.C. 21944, 20 h; procedure, shortened: as §1
[8] = tested on: Mycolicibacterium smegmatis; test: Antimicrobial activity against Mycobacterium smegmatis UFPEDA 71 at 300 ug/disk after 24 hrs by disk diffusion method; settings: UFPEDA 71, 24 h, read-out: IZ
Procedure, shortened: (§3)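 Preliminary screen by disk diffusion. Paper disks (6 mm) holding 300 µg of compound were placed on agar plates inoculated with a standardized microbial suspension. DMSO-only disks served as negative controls. A mean inhibition zone below 7 mm was scored as no sensitivity. Values are means, n = 3.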

Staphylococcus aureus [9] = test: Antimicrobial activity against multidrug-resistant Staphylococcus aureus H.C. 20905 isolate after 20 hrs by twofold serial dilution technique; settings: H.C. 20905, 20 h; procedure, shortened: as §1
Bacillus subtilis [10] = test: Antimicrobial activity against Bacillus subtilis UFPEDA 16 at 300 ug/disk after 24 hrs by disk diffusion method; settings: UFPEDA 16, 24 h, read-out: IZ; procedure, shortened: as §3
Staphylococcus aureus [11] = test: Antimicrobial activity against Staphylococcus aureus UFPEDA 01 after 20 hrs by twofold serial dilution technique; settings: UFPEDA 01, 20 h; procedure, shortened: as §1
Staphylococcus aureus [12] = test: Antimicrobial activity against multidrug-resistant Staphylococcus aureus H.C. 21036 isolate after 20 hrs by twofold serial dilution technique; settings: H.C. 21036, 20 h; procedure, shortened: as §1
HEp-2 [13] = test: Cytotoxicity against human Hep2 cells at 1.25 ug/mL after 72 hrs by MTT assay; settings: HEp-2, 72 h, read-out: GI
Procedure, shortened: (§4)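 MTT antiproliferative assay. Cells were diluted to 10⁵ cells/mL in 96-well plates and preincubated for 24 h at 37 °C in humid 5% CO₂. Compounds or vincristine (reference) were then added. Formazan was dissolved and OD read at 540 nm, compared with medium-only control cells. Run in triplicate.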

NCI-H292 [14] = test: Cytotoxicity against human NCI-H292 cells at 5 ug/mL after 72 hrs by MTT assay; settings: NCI-H292, 72 h, read-out: GI; procedure, shortened: as §4
[15] = tested on: Mycolicibacterium smegmatis; test: Antimicrobial activity against Mycobacterium smegmatis UFPEDA 71 after 20 hrs by twofold serial dilution technique; settings: UFPEDA 71, 20 h; procedure, shortened: as §2
Pseudomonas aeruginosa = test: Antimicrobial activity against Pseudomonas aeruginosa UFPEDA 39 at 300 ug/disk after 24 hrs by disk diffusion method; settings: UFPEDA 39, 24 h, read-out: IZ; procedure, shortened: as §3
NCI-H292 [16] = test: Cytotoxicity against human NCI-H292 cells at 10 ug/mL after 72 hrs by MTT assay; settings: NCI-H292, 72 h, read-out: GI; procedure, shortened: as §4
Serratia marcescens = test: Antimicrobial activity against Serratia marcescens UFPEDA 398 at 300 ug/disk after 24 hrs by disk diffusion method; settings: UFPEDA 398, 24 h, read-out: IZ; procedure, shortened: as §3
Micrococcus luteus [17] = test: Antimicrobial activity against Micrococcus luteus UFPEDA 06 at 300 ug/disk after 24 hrs by disk diffusion method; settings: UFPEDA 06, 24 h, read-out: IZ; procedure, shortened: as §3
Micrococcus luteus [18] = test: Antimicrobial activity against Micrococcus luteus UFPEDA 06 after 20 hrs by twofold serial dilution technique; settings: UFPEDA 06, 20 h; procedure, shortened: as §2
Staphylococcus [19] = test: Antimicrobial activity against coagulase-negative Staphylococcus H.A.M. 278 isolate after 20 hrs by twofold serial dilution technique; settings: H.A.M. 278, 20 h; procedure, shortened: as §2
Bacillus subtilis [20] = test: Antimicrobial activity against Bacillus subtilis UFPEDA 16 after 20 hrs by twofold serial dilution technique; settings: UFPEDA 16, 20 h; procedure, shortened: as §2
Staphylococcus aureus [21] = test: Antimicrobial activity against multidrug-resistant Staphylococcus aureus H.C. 20794 isolate after 20 hrs by twofold serial dilution technique; settings: H.C. 20794, 20 h; procedure, shortened: as §1
Enterococcus faecalis [22] = test: Antimicrobial activity against multidrug-resistant Enterococcus faecalis H.C. 21752 isolate after 20 hrs by twofold serial dilution technique; settings: H.C. 21752, 20 h; procedure, shortened: as §1
NCI-H292 [23] = test: Cytotoxicity against human NCI-H292 cells at 1.25 ug/mL after 72 hrs by MTT assay; settings: NCI-H292, 72 h, read-out: GI; procedure, shortened: as §4
Staphylococcus aureus [24] = test: Antimicrobial activity against Staphylococcus aureus UFPEDA 01 at 300 ug/disk after 24 hrs by disk diffusion method; settings: UFPEDA 01, 24 h, read-out: IZ; procedure, shortened: as §3
Enterococcus faecalis [25] = test: Antimicrobial activity against multidrug-resistant Enterococcus faecalis H.C. 24708 isolate after 20 hrs by twofold serial dilution technique; settings: H.C. 24708, 20 h; procedure, shortened: as §1
HEp-2 [26] = test: Cytotoxicity against human Hep2 cells at 10 ug/mL after 72 hrs by MTT assay; settings: HEp-2, 72 h, read-out: GI; procedure, shortened: as §4
Candida albicans [27] = test: Antimicrobial activity against Candida albicans UFPEDA 1007 at 300 ug/disk after 48 hrs by disk diffusion method; settings: UFPEDA 1007, 48 h, read-out: IZ; procedure, shortened: as §3
Escherichia coli = test: Antimicrobial activity against Escherichia coli UFPEDA 224 at 300 ug/disk after 24 hrs by disk diffusion method; settings: UFPEDA 224, 24 h, read-out: IZ; procedure, shortened: as §3
NCI-H292 [28] = test: Cytotoxicity against human NCI-H292 cells at 2.5 ug/mL after 72 hrs by MTT assay; settings: NCI-H292, 72 h, read-out: GI; procedure, shortened: as §4
Staphylococcus aureus [29] = test: Antimicrobial activity against multidrug-resistant Staphylococcus aureus H.C. 21141 isolate after 20 hrs by twofold serial dilution technique; settings: H.C. 21141, 20 h; procedure, shortened: as §1
HEp-2 [30] = test: Cytotoxicity against human Hep2 cells at 5 ug/mL after 72 hrs by MTT assay; settings: HEp-2, 72 h, read-out: GI; procedure, shortened: as §4
Enterococcus faecalis [31] = test: Antimicrobial activity against Enterococcus faecalis UFPEDA 138 at 300 ug/disk after 24 hrs by disk diffusion method; settings: UFPEDA 138, 24 h, read-out: IZ; procedure, shortened: as §3
HEp-2 [32] = test: Cytotoxicity against human Hep2 cells at 2.5 ug/mL after 72 hrs by MTT assay; settings: HEp-2, 72 h, read-out: GI; procedure, shortened: as §4

| SMILES | MIC (Enterococcus faecalis [1]) [µg/mL] | MIC (Enterococcus faecalis [2]) [µg/mL] | MIC (Staphylococcus aureus [3]) [µg/mL] | MIC (Candida albicans [4]) [µg/mL] | MIC (Staphylococcus aureus [5]) [µg/mL] | MIC (Staphylococcus [6]) [µg/mL] | MIC (Enterococcus faecalis [7]) [µg/mL] | zone of inhibition at 300 µg/disc [8] [mm] | MIC (Staphylococcus aureus [9]) [µg/mL] | zone of inhibition at 300 µg/disc (Bacillus subtilis [10]) [mm] | MIC (Staphylococcus aureus [11]) [µg/mL] | MIC (Staphylococcus aureus [12]) [µg/mL] | inhibition of growth at 1.25 µg/mL (HEp-2 [13]) [%] | inhibition of growth at 5 µg/mL (NCI-H292 [14]) [%] | MIC [15] [µg/mL] | zone of inhibition at 300 µg/disc (Pseudomonas aeruginosa) [mm] | inhibition of growth at 10 µg/mL (NCI-H292 [16]) [%] | zone of inhibition at 300 µg/disc (Serratia marcescens) [mm] | zone of inhibition at 300 µg/disc (Micrococcus luteus [17]) [mm] | MIC (Micrococcus luteus [18]) [µg/mL] | further results |
| --- | --- | --- | --- | --- | --- | --- | --- | --- | --- | --- | --- | --- | --- | --- | --- | --- | --- | --- | --- | --- | --- |
| O=C1NC(=S)/C(=C/c2ccc(Cl)cc2Cl)S1 | 8 (≈ 27.6 µM) | 16 (≈ 55.1 µM) | 2 (≈ 6.89 µM) | 32 (≈ 110 µM) | 2 (≈ 6.89 µM) | 2 (≈ 6.89 µM) | 4 (≈ 13.8 µM) | 19 | 2 (≈ 6.89 µM) | 24 | 2 (≈ 6.89 µM) | 8 (≈ 27.6 µM) | 6.83 | 29.3 | 4 (≈ 13.8 µM) | < 7 | 38.4 | < 7 | 24 | 8 (≈ 27.6 µM) | MIC (Staphylococcus [19]): 4 µg/mL (≈ 13.8 µM); MIC (Bacillus subtilis [20]): 2 µg/mL (≈ 6.89 µM); MIC (Staphylococcus aureus [21]): 2 µg/mL (≈ 6.89 µM); MIC (Enterococcus faecalis [22]): 4 µg/mL (≈ 13.8 µM); inhibition of growth at 1.25 µg/mL (NCI-H292 [23]): 12.1%; zone of inhibition at 300 µg/disc (Staphylococcus aureus [24]): 23 mm; MIC (Enterococcus faecalis [25]): 8 µg/mL (≈ 27.6 µM); inhibition of growth at 10 µg/mL (HEp-2 [26]): 24.8%; zone of inhibition at 300 µg/disc (Candida albicans [27]): 15 mm; zone of inhibition at 300 µg/disc (Escherichia coli): < 7 mm; inhibition of growth at 2.5 µg/mL (NCI-H292 [28]): 14.7%; MIC (Staphylococcus aureus [29]): 4 µg/mL (≈ 13.8 µM); inhibition of growth at 5 µg/mL (HEp-2 [30]): 20%; zone of inhibition at 300 µg/disc (Enterococcus faecalis [31]): 18 mm; inhibition of growth at 2.5 µg/mL (HEp-2 [32]): 15.3% |
| O=C1NC(=S)/C(=C/c2cc(Cl)cc(Cl)c2Cl)S1 | 4 (≈ 12.3 µM) | 2 (≈ 6.16 µM) | 2 (≈ 6.16 µM) | 64 (≈ 197 µM) | 2 (≈ 6.16 µM) | 2 (≈ 6.16 µM) | 4 (≈ 12.3 µM) | < 7 | 2 (≈ 6.16 µM) | < 7 | 4 (≈ 12.3 µM) | 2 (≈ 6.16 µM) | 12.6 | 39.7 | 32 (≈ 98.6 µM) | < 7 | 40.5 | < 7 | 21 | 4 (≈ 12.3 µM) | MIC (Staphylococcus [19]): 2 µg/mL (≈ 6.16 µM); MIC (Bacillus subtilis [20]): 2 µg/mL (≈ 6.16 µM); MIC (Staphylococcus aureus [21]): 2 µg/mL (≈ 6.16 µM); MIC (Enterococcus faecalis [22]): 4 µg/mL (≈ 12.3 µM); inhibition of growth at 1.25 µg/mL (NCI-H292 [23]): 14.2%; zone of inhibition at 300 µg/disc (Staphylococcus aureus [24]): 16 mm; MIC (Enterococcus faecalis [25]): 4 µg/mL (≈ 12.3 µM); inhibition of growth at 10 µg/mL (HEp-2 [26]): 23.5%; zone of inhibition at 300 µg/disc (Candida albicans [27]): < 7 mm; zone of inhibition at 300 µg/disc (Escherichia coli): < 7 mm; inhibition of growth at 2.5 µg/mL (NCI-H292 [28]): 33%; MIC (Staphylococcus aureus [29]): 2 µg/mL (≈ 6.16 µM); inhibition of growth at 5 µg/mL (HEp-2 [30]): 22.8%; zone of inhibition at 300 µg/disc (Enterococcus faecalis [31]): 19 mm; inhibition of growth at 2.5 µg/mL (HEp-2 [32]): 21.8% |
